Experimental data as given in ChEMBL document CHEMBL5352427, “Isoquinolone derivatives as lysophosphatidic acid receptor 5 (LPA5) antagonists: Investigation of structure-activity relationships, ADME properties and analgesic effects” (Eur J Med Chem, 2022).
In brackets after ≈: the same amount, converted by molar mass. Activity calls are given as the source filed them.

Columns and labels:
[1] = target: T1, Lysophosphatidic acid receptor 5 (Homo sapiens, UniProt Q9H1C0); assay: Agonist activity at human LPA5 receptor expressed in RH7777 cells assessed as calcium mobilization incubated for 15 mins by FLIPR method; format: functional, cell-based
In short: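 RH7777 cells stably expressing hLPA5, plated 20,000/well in 0.2% FBS medium 18–20 h, loaded 45 min at 37 °C with Calcium 5 dye in HBSS/20 mM HEPES/2.5 mM probenecid pH 7.4. […] Duplicates.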

[2] = target: T1, Lysophosphatidic acid receptor 5; assay: Antagonist activity at human LPA5 receptor expressed in RH7777 cells assessed as inhibition of EC80 concentration of hexadecyl LPA-induced calcium mobilization incubated for 15 mins by FLIPR method; format: functional, cell-based
[3] = target: T1, Lysophosphatidic acid receptor 5; assay: Antagonist activity at human LPA5 receptor expressed in RH7777 cells assessed as inhibition of EC80 concentration of LPA-induced cAMP accumulation preincubated for 30 mins followed by Eu-cAMP tracer addition and measured after 1 hr by TR-FRET assay relative to hexadecyl LPA; format: functional, cell-based; conditions: filed as antagonist
In short: (§1)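 hLPA5-RH7777 cells, switched to 0.2% FBS medium 20 h prior, lifted with versene, 2,000 cells/well in HBSS/5 mM HEPES/0.1% BSA/0.5 mM IBMX pH 7.4. Compound dilutions with hexadecyl LPA 16:0 EC80 (300 nM) plus forskolin, 30 min room temperature; LANCE Ultra Eu-cAMP tracer/ULight-anti-cAMP 1 h; TR-FRET 665 nm converted to cAMP via standard curve. Three-parameter logistic IC50; ≥3 experiments in duplicate.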

[4] = target: T1, Lysophosphatidic acid receptor 5; assay: Antagonist activity at human LPA5 receptor expressed in RH7777 cells assessed as inhibition of EC80 concentration of LPA-induced cAMP accumulation preincubated for 30 mins followed by Eu-cAMP tracer addition and measured after 1 hr by TR-FRET assay; format: functional, cell-based; in short: as §1
[5] = target: T1, Lysophosphatidic acid receptor 5; assay: Antagonist activity at human LPA5 receptor expressed in RH7777 cells assessed as inhibition of EC80 concentration of hexadecyl LPA-induced calcium mobilization incubated for 15 mins by FLIPR method relative to hexadecyl LPA; format: functional, cell-based; conditions: filed as antagonist
[6] = target: T2, Lysophosphatidic acid receptor 3 (Homo sapiens) (UniProt Q9UBY5); assay: Antagonist activity at human LPA3 receptor expressed in CHO cells assessed as inhibition of LPA-induced calcium mobilization at 10 uM incubated for 15 mins by FLIPR analysis relative to control; format: functional, cell-based
T2 sequence (whole entry): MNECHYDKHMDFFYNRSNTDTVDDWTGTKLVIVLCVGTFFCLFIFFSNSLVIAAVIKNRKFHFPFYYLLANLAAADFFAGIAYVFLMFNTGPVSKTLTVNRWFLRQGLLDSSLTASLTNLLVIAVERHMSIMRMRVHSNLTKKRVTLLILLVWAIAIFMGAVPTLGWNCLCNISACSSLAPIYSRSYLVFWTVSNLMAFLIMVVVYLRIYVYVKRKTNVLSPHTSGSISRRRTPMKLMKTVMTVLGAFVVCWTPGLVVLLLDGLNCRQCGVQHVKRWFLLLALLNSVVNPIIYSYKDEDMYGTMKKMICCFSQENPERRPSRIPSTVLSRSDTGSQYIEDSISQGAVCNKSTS
In short: (§2)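 Calcium mobilization in CHO cells overexpressing LPA1, LPA2 or LPA3, run by a contract lab under its own protocols; compounds tested at single 10 μM.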

[7] = Substrate activity at P-glycoprotein (unknown origin) in MDCK-MDR1 cells assessed as efflux ratio of apparent permeability across basolateral to apical over apical to basolateral side measured after 90 mins by LC-MS/MS analysis; format: ADME, cell-based, Canis lupus familiaris; conditions: dog, mdck-mdr1, 1.5 h
In short: (§3)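 MDCK-MDR1 cells (passage 5) grown 3 days on Transwell polycarbonate inserts; transport buffer HBSS/10 mM HEPES/0.25% BSA pH 7.4, 30 min preincubation 37 °C with TEER check. 10 μM test article added apical (A-to-B) or basolateral (B-to-A); receiver sampled at 30, 60, 90 min, LC-MS/MS. Papp = (dQ/dt)/(A·Ci); efflux ratio B-to-A/A-to-B. Atenolol, propranolol, digoxin references.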

Rattus norvegicus [8] = assay: Antiallodynic activity against CFA-induced Sprague-Dawley rat inflammatory pain model assessed as reduction in paw withdrawal threshold at 17.8 mg/kg measured after 5 hrs; format: functional, organism-based
In short: (§4)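 Adult male Sprague-Dawley rats (230–280 g, n=6/group); 0.1 ml CFA injected into right hind paw. Compounds i.p. (1–2 ml/kg) in 20% DMSO/10% emulphor/saline; AS2717638 in 30% propylene glycol vehicle. Mechanical paw withdrawal threshold (cut-off 26 g) measured every 30 min after single dose; two-way ANOVA, mean ± SEM.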

[9] = target: Lysophosphatidic acid receptor 1 (Homo sapiens) (UniProt Q92633); assay: Antagonist activity at human LPA1 receptor expressed in CHO cells assessed as inhibition of LPA-induced calcium mobilization at 10 uM incubated for 15 mins by FLIPR analysis relative to control; format: functional, cell-based; in short: as §2
[10] = target: Lysophosphatidic acid receptor 2 (Homo sapiens) (UniProt Q9HBW0); assay: Antagonist activity at human LPA2 receptor expressed in CHO cells assessed as inhibition of LPA-induced calcium mobilization at 10 uM incubated for 15 mins by FLIPR analysis relative to control; format: functional, cell-based; in short: as §2
[11] = Aqueous solubility of compound at pH 7.4; format: physicochemical; conditions: aqueous medium
In short: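 Kinetic solubility: 20 mM DMSO stock diluted into PBS (1 mM KH2PO4, 3 mM Na2HPO4, 155 mM NaCl) to a target of 400 μM; triplicates quantified by LC-MS/MS against matrix-matched standards.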

[12] = Apparent permeability across apical to basolateral side in MDCK-MDR1 cells incubated for 90 mins by LC-MS/MS analysis; format: ADME, cell-based, Canis lupus familiaris; conditions: dog, mdck-mdr1, 1.5 h; in short: as §3
[13] = target: Lysophosphatidic acid receptor 4 (Homo sapiens) (UniProt Q99677); assay: Antagonist activity at human LPA4 receptor expressed in CHO cells assessed as inhibition of LPA-induced calcium accumulation preincubated for 30 mins followed by Eu-cAMP tracer addition and measured after 1 hr by TR-FRET assay relative to hexadecyl LPA; format: functional, cell-based
Rattus norvegicus [14] = assay: Antiallodynic activity against CFA-induced mechanical allodynia Sprague-Dawley rat model assessed as reduction paw threshold pain measured at 32 mg/kg, ip; format: functional, organism-based; conditions: time 2.0 hrs, TDE = time-dependent effect; in short: as §4
Homo sapiens = species on record: Homo sapiens; assay: Selectivity ratio of IC50 for antagonist activity at human LPA5 receptor expressed in RH7777 cells assessed as inhibition of LPA-induced cAMP accumulation to IC50 for antagonist activity at human LPA5 receptor expressed in RH7777 cells assessed as inhibition of LPA-induced calcium mobilization; format: cell-based
Rattus norvegicus [15] = species on record: Rattus norvegicus; assay: Antinociceptive activity in CCI surgery-neuropathic pain induced Sprague-Dawley rat model assessed as reduction in paw threshold pain measured after 2 hrs; format: functional, organism-based; conditions: dose 32.0 mg/kg
In short: (§5)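 Male Sprague-Dawley rats (n=6), ketamine/xylazine anesthesia; four chromic gut ligatures ~1 mm apart around the right sciatic nerve. Drugs i.p. in DMSO/emulphor/saline (AS2717638 in propylene glycol vehicle), single or cumulative dosing with paw withdrawal threshold (cut-off 26 g) measured every 30 min.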

Rattus norvegicus [16] = assay: Antinociceptive activity in CCI surgery-neuropathic pain induced Sprague-Dawley rat model assessed as reduction in paw threshold pain measured at 32 mg/kg, ip; format: functional, organism-based; conditions: time 2.0 hrs, TDE = time-dependent effect; in short: as §5
Rattus norvegicus [17] = species on record: Rattus norvegicus; assay: Antiallodynic activity against CFA-induced mechanical allodynia Sprague-Dawley rat model assessed as reduction paw threshold pain measured after 2 hrs; format: functional, organism-based; conditions: dose 32.0 mg/kg; in short: as §4
Rattus norvegicus [18] = assay: Antiallodynic activity against CFA-induced Sprague-Dawley rat inflammatory pain model assessed as reduction in paw withdrawal threshold at 32 mg/kg measured after 2 hrs; format: functional, organism-based; in short: as §4
Rattus norvegicus [19] = assay: Antiallodynic activity in CCI surgery neuropathic pain induced Sprague-Dawley rat neuropathic pain model assessed as reversal of hypersensitivity condition at 17.8 mg/kg, ip measured after 10 days; format: functional; conditions: time 10 day
In short: (§6)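 Adult male Sprague-Dawley rats (230–280 g, n=6/group) given CCI under i.p. ketamine 75 mg/kg/xylazine 5 mg/kg: four chromic gut ligatures about 1 mm apart on the right sciatic nerve. Drug given i.p. (1–2 ml/kg) in 20% DMSO/10% emulphor/saline. Mechanical paw withdrawal threshold measured every 30 min (26 g cutoff). Reported as mean ± SEM, two-way ANOVA.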

Rattus norvegicus [20] = assay: Antinociceptive activity against in opioid-induced hyperalgesia Sprague-Dawley rat model assessed as reduction in mechanical hyperalgesia induced hypersensitivity at 5.6 to 17.8 mg/kg, ip and measured after 5 hrs; format: functional, organism-based; conditions: dose 5.6-17.8 mg/kg
In short: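 Opioid-induced hyperalgesia: after baselines on D−1 and D0, rats given four s.c. fentanyl injections of 0.06 mg/kg at 15 min intervals (0.24 mg/kg total); paw withdrawal thresholds tested after i.p. drug on days 1–2 post-fentanyl.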

Rattus norvegicus [21] = assay: Antiallodynic activity in CCI surgery-induced Sprague-Dawley rat neuropathic pain model assessed as reduction in paw withdrawal threshold at 17.8 mg/kg, ip measured after 5 hrs; format: functional; design: scale not given: the % may be the effect or the level left; in short: as §6
[22] = Drug concentration in Sprague-Dawley rat brain at 17.8 mg/kg, ip measured after 30 mins by LC-MS/MS analysis; format: ADME, organism-based; conditions: read-out: Ct
In short: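 Male Sprague-Dawley rats (258–277 g) given 17.8 mg/kg i.p. in 5% Cremophor/5% ethanol/saline; at 30 min two rats anesthetized with isoflurane, cardiac blood taken, PBS-perfused; brains homogenized 1:4 (w/v) in 25% isopropanol and quantified by LC-MS/MS.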

[23] = Effect on locomotory activity in opioid-induced hyperalgesia Sprague-Dawley rat model at 17.8 mg/kg, ip measured for 60 mins by infrared motion-sensor analysis; format: toxicity, organism-based; conditions: in vivo, 1 h
In short: (§7)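 Handled ≥3 days; rats pretreated 60 min with vehicle or 17.8 mg/kg i.p., then placed in activity chambers and locomotion recorded for 60 min.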

Rattus norvegicus [24] = assay: Antiallodynic activity in CCI surgery neuropathic pain induced ip dosed Sprague-Dawley rat hyperalgesia model assessed as reduction in mechanical allodynia by measuring reduction in paw threshold measured after 10 days; format: functional, organism-based; conditions: dose 3.2-17.8 mg/kg, time 10.0 day; in short: as §5
[25] = Effect on locomotory activity in CCI surgery-neuropathic pain induced Sprague-Dawley rat model at 17.8 mg/kg, ip measured for 60 mins by infrared motion-sensor analysis; format: toxicity, organism-based; conditions: in vivo, 1 h; in short: as §7

T1 sequence (Q9H1C0 whole entry): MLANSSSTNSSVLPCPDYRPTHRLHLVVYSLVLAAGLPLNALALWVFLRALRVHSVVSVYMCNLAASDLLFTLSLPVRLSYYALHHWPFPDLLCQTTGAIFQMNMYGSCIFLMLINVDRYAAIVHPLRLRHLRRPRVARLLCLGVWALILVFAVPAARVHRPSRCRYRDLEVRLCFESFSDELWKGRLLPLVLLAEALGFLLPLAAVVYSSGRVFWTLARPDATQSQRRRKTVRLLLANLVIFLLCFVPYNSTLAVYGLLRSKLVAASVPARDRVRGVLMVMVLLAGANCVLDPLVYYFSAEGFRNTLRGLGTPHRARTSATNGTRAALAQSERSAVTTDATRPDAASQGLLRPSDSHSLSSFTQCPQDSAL
Sequence of Lysophosphatidic acid receptor 1 (Homo sapiens) (Q92633 whole entry): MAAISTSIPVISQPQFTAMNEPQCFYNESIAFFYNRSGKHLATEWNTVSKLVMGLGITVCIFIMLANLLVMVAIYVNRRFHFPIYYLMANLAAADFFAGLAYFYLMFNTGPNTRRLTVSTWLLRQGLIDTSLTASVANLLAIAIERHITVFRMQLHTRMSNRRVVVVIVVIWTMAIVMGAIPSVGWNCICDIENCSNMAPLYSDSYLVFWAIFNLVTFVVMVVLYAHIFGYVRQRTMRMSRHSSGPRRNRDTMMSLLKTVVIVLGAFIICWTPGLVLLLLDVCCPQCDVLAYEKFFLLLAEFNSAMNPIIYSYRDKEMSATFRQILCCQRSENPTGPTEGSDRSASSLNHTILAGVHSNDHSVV
Sequence of Lysophosphatidic acid receptor 4 (Homo sapiens) (Q99677 whole entry): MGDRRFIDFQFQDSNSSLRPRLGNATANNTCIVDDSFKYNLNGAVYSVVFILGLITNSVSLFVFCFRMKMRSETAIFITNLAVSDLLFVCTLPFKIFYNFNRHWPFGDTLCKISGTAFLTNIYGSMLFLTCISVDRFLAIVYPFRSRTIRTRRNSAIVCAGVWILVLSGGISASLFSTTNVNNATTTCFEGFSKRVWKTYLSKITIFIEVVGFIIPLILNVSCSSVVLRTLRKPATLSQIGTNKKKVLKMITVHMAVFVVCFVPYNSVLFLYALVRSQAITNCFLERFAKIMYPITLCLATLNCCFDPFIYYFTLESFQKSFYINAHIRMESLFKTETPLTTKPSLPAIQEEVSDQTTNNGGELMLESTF
Sequence of Lysophosphatidic acid receptor 2 (Homo sapiens) (Q9HBW0 whole entry): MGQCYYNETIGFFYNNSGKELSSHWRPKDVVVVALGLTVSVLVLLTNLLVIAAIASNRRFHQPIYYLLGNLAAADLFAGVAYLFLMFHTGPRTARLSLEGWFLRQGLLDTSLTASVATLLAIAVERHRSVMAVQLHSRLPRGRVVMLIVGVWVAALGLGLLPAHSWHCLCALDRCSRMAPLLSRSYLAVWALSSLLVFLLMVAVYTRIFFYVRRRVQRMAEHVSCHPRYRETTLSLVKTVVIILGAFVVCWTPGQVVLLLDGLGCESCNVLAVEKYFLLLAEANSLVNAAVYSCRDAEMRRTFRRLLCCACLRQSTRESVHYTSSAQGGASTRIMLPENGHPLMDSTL

Row | Compound | Activity [1] | IC50 [2] | inhibition [3] | IC50 [4] | inhibition [5] | further results
1 | COc1cc2c(C(=O)N3CCC(F)CC3)cn(-c3cccc(C(C)C)c3)c(=O)c2cc1OC | inactive | 200 nM | 98% | 394 nM | 103% | 
2 | C#CC1CCN(C(=O)c2cn(-c3ccc4scc(C)c4c3)c(=O)c3cc(OC)c(OC)cc23)CC1 | inactive | 32 nM | 100% | 350 nM | 107% | inhibition [6]: < 50%; Activity (Rattus norvegicus [19]): 100%; Activity (Rattus norvegicus [20]): Active; Activity (Rattus norvegicus [21]): 100%; concentration at 0.5 h [22]: 652 ng/mL; Ratio [7]: 1.2; Activity (Rattus norvegicus [8]): Active; Activity [23]: Non-Toxic; inhibition [9]: < 50%; inhibition [10]: < 50%; solubility kinetic [11]: 19.5 µM (≈ 9.49 µg/mL); Activity (Rattus norvegicus [24]): Dose-Dependent Effect; Activity [25]: Non-Toxic; Papp [12]: 31.1 10^-6 cm/s; inhibition [13]: < 50%
3 | COc1cc2c(C(=O)N3CCC(F)CC3)cn(-c3ccc4occ(C)c4c3)c(=O)c2cc1OC | inactive | 144 nM | 100% | 203 nM | 102% | 
4 | COc1cc2c(C(=O)N3CCCCC3)cn(-c3cccc(N(C)C)c3)c(=O)c2cc1OC | inactive | 87 nM | 89% | 790 nM | 104% | 

Further compounds by falling IC50 [2], results first:

Row | Activity [1] | IC50 [2] | inhibition [3] | IC50 [4] | inhibition [5] | Compound | further results
5 | inactive | 79 nM | 94% | 950 nM | 102% | COc1cc2c(C(=O)N3CCC(F)CC3)cn(-c3cccc(N(C)C)c3)c(=O)c2cc1OC | 
6 | inactive | 69 nM | 104% | 340 nM | 107% | COc1cc2c(C(=O)N3CCC(F)CC3)cn(-c3ccc4scc(C)c4c3)c(=O)c2cc1OC | inhibition [6]: < 50%; Ratio [7]: 1.4; Activity (Rattus norvegicus [8]): Active; inhibition [9]: < 50%; inhibition [10]: < 50%; solubility kinetic [11]: 96.4 µM (≈ 46.3 µg/mL); Papp [12]: 22.2 10^-6 cm/s; inhibition [13]: < 50%
7 | inactive | 64 nM | 109% | 460 nM | 104% | COc1cc2c(C(=O)N3CCCCC3)cn(-c3ccc4ccn(C)c4c3)c(=O)c2cc1OC | 
8 |  | 58 nM | 94% | 570 nM | 104% | CCN1CCc2ccc(-n3cc(C(=O)N4CCC(F)CC4)c4cc(OC)c(OC)cc4c3=O)cc21 | 
9 | inactive | 48 nM | 88% | 190 nM | 105% | COc1cc2c(C(=O)N3CCCCC3)cn(-c3ccc4occ(C)c4c3)c(=O)c2cc1OC | 
10 |  | 36 nM | 102% | 210 nM | 108% | COc1cc2c(C(=O)N3CCCCC3)cn(-c3noc4ccc(C)cc34)c(=O)c2cc1OC | Activity (Rattus norvegicus [14]): Tde; Ratio IC50 (Homo sapiens): 5.8; Activity (Rattus norvegicus [15]): Dose-Dependent Effect; Activity (Rattus norvegicus [16]): Tde; Activity (Rattus norvegicus [17]): Dose-Dependent Effect; Activity (Rattus norvegicus [18]): Active
